In ChEMBL document CHEMBL4715736, “Identification of anticancer agents based on the thieno[2,3-b]pyridine and 1H-pyrazole molecular scaffolds” (2016):

Test system: NCI-H522
Assay: Growth inhibition of human NCI-H522 cells assessed as cell growth at 0.01 uM incubated for 48 hrs by sulforhodamine B assay relative to control
Type: functional
Conditions: read-out: Activity

Row | Structure (SMILES) | growth at 0.01 µM
1 | Cc1ccc(NC(=O)c2sc3nc4c(cc3c2N)C(=O)CCC4)cc1C | 100%

Test system: COLO 205
Assay: Growth inhibition of human COLO 205 cells assessed as cell growth at 0.01 uM incubated for 48 hrs by sulforhodamine B assay relative to control
Type: functional
Conditions: read-out: Activity
How it was run: (§1)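 NCI Developmental Therapeutics Program NCI60 panel. Compounds that were active in the 10 µM one-dose screen went on to dose–response testing. Growth at each concentration is expressed relative to untreated control (100%). GI50 (concentration giving 50% of maximal inhibition of proliferation) and TGI (concentration giving total growth inhibition) were derived from the curves.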

Row | Structure (SMILES) | growth at 0.01 µM
2 | Cc1ccc(NC(=O)c2sc3nc4c(cc3c2N)C(=O)CCC4)cc1C | 101%

Test system: Malme-3M
Assay: Growth inhibition of human Malme-3M cells assessed as cell growth at 0.01 uM incubated for 48 hrs by sulforhodamine B assay relative to control
Type: functional
Conditions: read-out: Activity

Row | Structure (SMILES) | growth at 0.01 µM
3 | Cc1ccc(NC(=O)c2sc3nc4c(cc3c2N)C(=O)CCC4)cc1C | 96%

Test system: UACC-257
Assay: Growth inhibition of human UACC-257 cells assessed as cell growth at 0.01 uM incubated for 48 hrs by sulforhodamine B assay relative to control
Type: functional
Conditions: read-out: Activity

Row | Structure (SMILES) | growth at 0.01 µM
4 | Cc1ccc(NC(=O)c2sc3nc4c(cc3c2N)C(=O)CCC4)cc1C | 96%

Test system: ACHN
Assay: Growth inhibition of human ACHN cells assessed as cell growth at 0.01 uM incubated for 48 hrs by sulforhodamine B assay relative to control
Type: functional
Conditions: read-out: Activity

Row | Structure (SMILES) | growth at 0.01 µM
5 | Cc1ccc(NC(=O)c2sc3nc4c(cc3c2N)C(=O)CCC4)cc1C | 98%

Test system: RXF 393
Assay: Growth inhibition of human RXF 393 cells assessed as cell growth at 0.01 uM incubated for 48 hrs by sulforhodamine B assay relative to control
Type: functional
Conditions: read-out: Activity

Row | Structure (SMILES) | growth at 0.01 µM
6 | Cc1ccc(NC(=O)c2sc3nc4c(cc3c2N)C(=O)CCC4)cc1C | 87%

Test system: MDA-MB-231
Assay: Growth inhibition of human MDA-MB-231 cells assessed as cell growth at 0.01 uM incubated for 48 hrs by sulforhodamine B assay relative to control
Type: functional
Conditions: read-out: Activity

Row | Structure (SMILES) | growth at 0.01 µM
7 | Cc1ccc(NC(=O)c2sc3nc4c(cc3c2N)C(=O)CCC4)cc1C | 98%

Test system: T47D
Assay: Growth inhibition of human T47D cells assessed as cell growth at 0.01 uM incubated for 48 hrs by sulforhodamine B assay relative to control
Type: functional
Conditions: read-out: Activity

Row | Structure (SMILES) | growth at 0.01 µM
8 | Cc1ccc(NC(=O)c2sc3nc4c(cc3c2N)C(=O)CCC4)cc1C | 98%

Test system: K562
Assay: Growth inhibition of human K562 cells assessed as cell growth at 0.1 uM incubated for 48 hrs by sulforhodamine B assay relative to control
Type: functional
Conditions: read-out: Activity

Row | Structure (SMILES) | growth at 0.1 µM
9 | Cc1ccc(NC(=O)c2sc3nc4c(cc3c2N)C(=O)CCC4)cc1C | 118%

Test system: HOP-62
Assay: Growth inhibition of human HOP-62 cells assessed as cell growth at 0.1 uM incubated for 48 hrs by sulforhodamine B assay relative to control
Type: functional
Conditions: read-out: Activity

Row | Structure (SMILES) | growth at 0.1 µM
10 | Cc1ccc(NC(=O)c2sc3nc4c(cc3c2N)C(=O)CCC4)cc1C | 86%

Test system: SK-MEL-2
Assay: Growth inhibition of human SK-MEL-2 cells assessed as cell growth at 0.1 uM incubated for 48 hrs by sulforhodamine B assay relative to control
Type: functional
Conditions: read-out: Activity

Row | Structure (SMILES) | growth at 0.1 µM
11 | Cc1ccc(NC(=O)c2sc3nc4c(cc3c2N)C(=O)CCC4)cc1C | 90%

Test system: IGROV-1
Assay: Growth inhibition of human IGROV-1 cells assessed as cell growth at 0.1 uM incubated for 48 hrs by sulforhodamine B assay relative to control
Type: functional
Conditions: read-out: Activity

Row | Structure (SMILES) | growth at 0.1 µM
12 | Cc1ccc(NC(=O)c2sc3nc4c(cc3c2N)C(=O)CCC4)cc1C | 99%

Test system: OVCAR-8
Assay: Growth inhibition of human OVCAR-8 cells assessed as cell growth at 0.1 uM incubated for 48 hrs by sulforhodamine B assay relative to control
Type: functional
Conditions: read-out: Activity

Row | Structure (SMILES) | growth at 0.1 µM
13 | Cc1ccc(NC(=O)c2sc3nc4c(cc3c2N)C(=O)CCC4)cc1C | 100%

Test system: BT-549
Assay: Growth inhibition of human BT-549 cells assessed as cell growth at 0.1 uM incubated for 48 hrs by sulforhodamine B assay relative to control
Type: functional
Conditions: read-out: Activity

Row | Structure (SMILES) | growth at 0.1 µM
14 | Cc1ccc(NC(=O)c2sc3nc4c(cc3c2N)C(=O)CCC4)cc1C | 108%

Test system: RPMI-8226
Assay: Growth inhibition of human RPMI-8226 cells assessed as cell growth at 1 uM incubated for 48 hrs by sulforhodamine B assay relative to control
Type: functional
Conditions: read-out: Activity

Row | Structure (SMILES) | growth at 1 µM
15 | Cc1ccc(NC(=O)c2sc3nc4c(cc3c2N)C(=O)CCC4)cc1C | 57%

Test system: HOP-62
Assay: Growth inhibition of human HOP-62 cells assessed as cell growth at 1 uM incubated for 48 hrs by sulforhodamine B assay relative to control
Type: functional
Conditions: read-out: Activity

Row | Structure (SMILES) | growth at 1 µM
16 | Cc1ccc(NC(=O)c2sc3nc4c(cc3c2N)C(=O)CCC4)cc1C | 40%

Test system: MDA-MB-435
Assay: Growth inhibition of human MDA-MB-435 cells assessed as cell growth at 1 uM incubated for 48 hrs by sulforhodamine B assay relative to control
Type: functional
Conditions: read-out: Activity

Row | Structure (SMILES) | growth at 1 µM
17 | Cc1ccc(NC(=O)c2sc3nc4c(cc3c2N)C(=O)CCC4)cc1C | -58%

Test system: UACC-257
Assay: Growth inhibition of human UACC-257 cells assessed as cell growth at 1 uM incubated for 48 hrs by sulforhodamine B assay relative to control
Type: functional
Conditions: read-out: Activity

Row | Structure (SMILES) | growth at 1 µM
18 | Cc1ccc(NC(=O)c2sc3nc4c(cc3c2N)C(=O)CCC4)cc1C | 50%

Test system: ACHN
Assay: Growth inhibition of human ACHN cells assessed as cell growth at 1 uM incubated for 48 hrs by sulforhodamine B assay relative to control
Type: functional
Conditions: read-out: Activity

Row | Structure (SMILES) | growth at 1 µM
19 | Cc1ccc(NC(=O)c2sc3nc4c(cc3c2N)C(=O)CCC4)cc1C | 46%

Test system: MDA-MB-468
Assay: Growth inhibition of human MDA-MB-468 cells assessed as cell growth at 1 uM incubated for 48 hrs by sulforhodamine B assay relative to control
Type: functional
Conditions: read-out: Activity

Row | Structure (SMILES) | growth at 1 µM
20 | Cc1ccc(NC(=O)c2sc3nc4c(cc3c2N)C(=O)CCC4)cc1C | -9%

Test system: NCI-H460
Assay: Growth inhibition of human NCI-H460 cells assessed as cell growth at 100 uM incubated for 48 hrs by sulforhodamine B assay relative to control
Type: functional
Conditions: read-out: Activity

Row | Structure (SMILES) | growth at 100 µM
21 | Cc1ccc(NC(=O)c2sc3nc4c(cc3c2N)C(=O)CCC4)cc1C | -9%

Test system: COLO 205
Assay: Growth inhibition of human COLO 205 cells assessed as cell growth at 100 uM incubated for 48 hrs by sulforhodamine B assay relative to control
Type: functional
Conditions: read-out: Activity
How it was run: as §1

Row | Structure (SMILES) | growth at 100 µM
22 | Cc1ccc(NC(=O)c2sc3nc4c(cc3c2N)C(=O)CCC4)cc1C | -56%

Test system: LOX IMVI
Assay: Growth inhibition of human LOX IMVI cells assessed as cell growth at 100 uM incubated for 48 hrs by sulforhodamine B assay relative to control
Type: functional
Conditions: read-out: Activity

Row | Structure (SMILES) | growth at 100 µM
23 | Cc1ccc(NC(=O)c2sc3nc4c(cc3c2N)C(=O)CCC4)cc1C | 20%

Test system: SK-MEL-2
Assay: Growth inhibition of human SK-MEL-2 cells assessed as cell growth at 100 uM incubated for 48 hrs by sulforhodamine B assay relative to control
Type: functional
Conditions: read-out: Activity

Row | Structure (SMILES) | growth at 100 µM
24 | Cc1ccc(NC(=O)c2sc3nc4c(cc3c2N)C(=O)CCC4)cc1C | 18%

Test system: SK-MEL-28
Assay: Growth inhibition of human SK-MEL-28 cells assessed as cell growth at 100 uM incubated for 48 hrs by sulforhodamine B assay relative to control
Type: functional
Conditions: read-out: Activity

Row | Structure (SMILES) | growth at 100 µM
25 | Cc1ccc(NC(=O)c2sc3nc4c(cc3c2N)C(=O)CCC4)cc1C | 25%

Test system: IGROV-1
Assay: Growth inhibition of human IGROV-1 cells assessed as cell growth at 100 uM incubated for 48 hrs by sulforhodamine B assay relative to control
Type: functional
Conditions: read-out: Activity

Row | Structure (SMILES) | growth at 100 µM
26 | Cc1ccc(NC(=O)c2sc3nc4c(cc3c2N)C(=O)CCC4)cc1C | 10%

Test system: NCI/ADR-RES
Assay: Growth inhibition of human NCI/ADR-RES cells assessed as cell growth at 100 uM incubated for 48 hrs by sulforhodamine B assay relative to control
Type: functional
Conditions: read-out: Activity

Row | Structure (SMILES) | growth at 100 µM
27 | Cc1ccc(NC(=O)c2sc3nc4c(cc3c2N)C(=O)CCC4)cc1C | 4%

Test system: MOLT-4
Assay: Growth inhibition of human MOLT-4 cells incubated for 48 hrs by sulforhodamine B assay
Type: functional
Conditions: not given
How it was run: (§2)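 NCI60 panel at the NCI Developmental Therapeutics Program. Only compounds active in the 10 µM screen went to dose-response testing. GI50, the concentration giving 50% of maximal inhibition of proliferation, and TGI, the concentration giving total growth inhibition, were derived from the dose-response curves.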

Row | Structure (SMILES) | GI50 | TGI
28 | Cc1ccc(NC(=O)c2sc3nc4c(cc3c2N)C(=O)CCC4)cc1C | 6.41 µM | 76.2 µM

Same assay, conditions: read-out: LC50 (the source's name)

Row | Structure (SMILES) | CC50
29 | Cc1ccc(NC(=O)c2sc3nc4c(cc3c2N)C(=O)CCC4)cc1C | > 100 µM

Test system: A549
Assay: Growth inhibition of human A549/ATCC cells incubated for 48 hrs by sulforhodamine B assay
Type: functional
Conditions: not given
How it was run: as §1

Row | Structure (SMILES) | GI50 | TGI
30 | Cc1ccc(NC(=O)c2sc3nc4c(cc3c2N)C(=O)CCC4)cc1C | 0.673 µM | > 100 µM

Same assay, conditions: read-out: LC50 (the source's name)

Row | Structure (SMILES) | CC50
31 | Cc1ccc(NC(=O)c2sc3nc4c(cc3c2N)C(=O)CCC4)cc1C | > 100 µM

Test system: NCI-H226
Assay: Growth inhibition of human NCI-H226 cells incubated for 48 hrs by sulforhodamine B assay
Type: functional
Conditions: not given
How it was run: as §2

Row | Structure (SMILES) | GI50 | TGI
32 | Cc1ccc(NC(=O)c2sc3nc4c(cc3c2N)C(=O)CCC4)cc1C | 22.4 µM | > 100 µM

Same assay, conditions: read-out: LC50 (the source's name)

Row | Structure (SMILES) | CC50
33 | Cc1ccc(NC(=O)c2sc3nc4c(cc3c2N)C(=O)CCC4)cc1C | > 100 µM

Test system: IGROV-1
Assay: Growth inhibition of human IGROV-1 cells incubated for 48 hrs by sulforhodamine B assay
Type: functional
Conditions: not given
How it was run: as §2

Row | Structure (SMILES) | GI50 | LC50 | TGI
34 | Cc1ccc(NC(=O)c2sc3nc4c(cc3c2N)C(=O)CCC4)cc1C | 1.09 µM | > 100 µM | > 100 µM

Test system: OVCAR-4
Assay: Growth inhibition of human OVCAR-4 cells incubated for 48 hrs by sulforhodamine B assay
Type: functional
Conditions: not given
How it was run: (§3)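 NCI DTP 60-line human tumour panel. Dose-response curves were run only for ligands active in the initial 10 µM screen. GI50 (concentration giving 50% of maximal inhibition of proliferation) and TGI (concentration giving total growth inhibition) were derived from these curves.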

Row | Structure (SMILES) | GI50 | TGI
35 | Cc1ccc(NC(=O)c2sc3nc4c(cc3c2N)C(=O)CCC4)cc1C | 0.0201 µM | > 100 µM

Same assay, conditions: read-out: LC50 (the source's name)

Row | Structure (SMILES) | CC50
36 | Cc1ccc(NC(=O)c2sc3nc4c(cc3c2N)C(=O)CCC4)cc1C | > 100 µM

Test system: UO-31
Assay: Growth inhibition of human UO-31 cells incubated for 48 hrs by sulforhodamine B assay
Type: functional
Conditions: not given
How it was run: as §3

Row | Structure (SMILES) | GI50 | TGI
37 | Cc1ccc(NC(=O)c2sc3nc4c(cc3c2N)C(=O)CCC4)cc1C | 0.0505 µM | > 100 µM

Same assay, conditions: read-out: LC50 (the source's name)

Row | Structure (SMILES) | CC50
38 | Cc1ccc(NC(=O)c2sc3nc4c(cc3c2N)C(=O)CCC4)cc1C | > 100 µM
